Screening data: PubChem, several laboratories
The sample as a whole holds a higher share of hits than the screen did.
S1P3 antagonist: blocks the human S1P3 receptor. CHO S1P3 NFAT-BLA reporter, FRET fluorescence, antagonist mode. inhibition, % at 4.98 µM. 0.27% of 170,000 active. Q99500. AID 485;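 active = inhibition above the plate cutoff, the mean inhibition of test wells on that plate plus 3 SD, cut at about 28% in these data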;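 note: cells challenged with S1P at its EC80 of 0.8 µM; blue over green emission ratio from cleaved BLA substrate after 4 h stimulation; 0% = S1P-stimulated wells and 100% = unstimulated DMSO-only wells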
Target sequence (Q99500 whole entry, looked up): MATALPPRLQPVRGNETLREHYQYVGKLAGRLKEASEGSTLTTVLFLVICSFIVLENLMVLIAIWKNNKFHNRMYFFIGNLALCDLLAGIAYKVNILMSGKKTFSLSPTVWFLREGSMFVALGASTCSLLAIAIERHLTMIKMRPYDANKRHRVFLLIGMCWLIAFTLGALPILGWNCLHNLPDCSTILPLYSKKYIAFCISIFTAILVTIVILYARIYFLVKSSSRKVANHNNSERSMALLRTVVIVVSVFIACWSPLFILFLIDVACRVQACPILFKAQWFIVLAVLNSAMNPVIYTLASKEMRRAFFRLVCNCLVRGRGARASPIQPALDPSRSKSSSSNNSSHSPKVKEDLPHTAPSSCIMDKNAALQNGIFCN
Lmaj promast: Leishmania major promastigote growth inhibition | Leishmania major promastigotes, resazurin fluorescence viability | inhibition, % at 10 µM | 9% of 200,000 active; in the data active = inhibition above about 50%;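 note: promastigotes grown with compound for 44 hours at 28 °C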
S1P4 antagonist: antagonists of human S1P4 receptor; AID 1510; S1P4-expressing cells, antagonist mode, reporter read-out; inhibition, % at 4.98 µM; 0.26% of 220,000 active; in the data active = inhibition above about 29%;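 note: 0% = wells stimulated with agonist and 100% = vehicle wells without agonist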
Mdm2 ligase inh: inhibitors of human Mdm2 E3 ubiquitin ligase. Q00987. cell-based MDM2 ubiquitination luciferase reporter, 2 h; 0 = plate control, 100 = twice control, blank-subtracted. signal enhancement, % at 5 µM. 0.11% of 210,000 active. AID 1230;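 active = signal enhancement of 30% or more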;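 note: luminescence tracks abundance of the self-degrading MDM2-luciferase fusion protein; higher signal means inhibition of MDM2 E3 ligase activity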
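Timing – 2 h compound exposure at 37 °C · Assay system – mammalian cells stably expressing self-ubiquitinating, self-degrading MDM2 E3–luciferase fusion · Amount – 2000 cells seeded into each well · Measure – % luminescence enhancement versus blank-corrected plate control mean · Measured by – SteadyLite luminescence, 15 min reagent step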
S1P4 ag: agonists of human S1P4 receptor. O95977. S1P4-expressing cell line, agonist reporter assay. activation, % at 4.98 µM. 0.35% of 220,000 active. AID 1509; in the data active = activation above about 11%;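 note: 0% = DMSO vehicle and 100% = reference agonist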
* marks the source's active call; other numbers are inactive results; . = no result given.

SMILES | S1P3 antagonist | Lmaj promast | S1P4 antagonist | Mdm2 ligase inh | S1P4 ag
Brc1ccc(-n2cccc2/C=N/n2cnnc2)cc1 | . | -1 | -10 | -16 | -2
O=C(Nc1cc(Cl)ccn1)C1(c2ccccc2)CC1(Cl)Cl (stereo not given) | -8 | . | 3 | -16 | 2
Cc1ccc(NS(=O)(=O)c2ccc3c(c2)c(=O)n(C)c(=O)n3C)cc1F | . | 68* | 9 | -14 | 1
CC1CCN(CCc2nc3cc(NS(=O)(=O)c4ccccc4)ccc3n2C)CC1 | -2 | 20 | 1 | -5 | 1
Cc1cc2c(cc1C)CSC(c1ccc3ccccc3c1O)SC2 | . | -11 | 3 | -14 | -1
CCOC(=O)C1(CCOc2ccccc2)CCN(Cc2ccc3nonc3c2)CC1 | 18 | 92* | 8 | -4 | -2
Cc1ncc(CN2CCN(CCc3ccccc3)C(CCO)C2)s1 (stereo not given) | -1 | 63* | -3 | -5 | 1
Clc1ccccc1OCCCCn1ccnc1 | 5 | 100* | 3 | -16 | 1
COc1ccc(NC(=O)Cn2nnc(-c3ccccc3NS(=O)(=O)c3ccccc3)n2)cc1 | -2 | 44 | -31 | -7 | 1
Cn1c(=O)c(C(=O)CN2CCCCC2)c(N)n(Cc2ccccc2)c1=O | -2 | . | -17 | . | 0
CC1CCN(c2nc(-c3ccncc3)nc3ccccc23)CC1 | 23 | 99* | 4 | -4 | -1
CN(C)CC#CCOC(c1ccccc1)c1ccccc1 | 0 | 99* | -5 | -1 | 1
CC(C)CN(C(=O)c1nn(C)c(=O)c2ccccc12)c1nc2ccccc2s1 | . | 52* | -11 | -18 | 1
O=C(Nc1nc(-c2cccnc2)cs1)c1ccccc1[N+](=O)[O-] | -11 | -2 | -21 | -1 | 4
Cc1ccc(NS(=O)(=O)c2ccc3[nH]c(=O)[nH]c3c2)c(C)c1 | -10 | 1 | -3 | -11 | -1
C=CCN=C1NN=C(c2ccc3c(c2)OCCO3)CS1 | -10 | -3 | -5 | -80 | 1
CNCc1ccccc1OCC(=O)Nc1ccccc1 | . | -1 | -7 | -15 | 2
CCC(=O)N1CCc2cc(S(=O)(=O)NCCCOC)ccc21 | . | -4 | -16 | -21 | 1
CCOC(=O)N1CCN(C(=S)Nc2cc(S(=O)(=O)N3CCOCC3)ccc2Cl)CC1 | -18 | -1 | 5 | -6 | 0
COc1ccc(/C=C/C(=O)N2CCCc3ccccc32)cc1 | 3 | 60* | -7 | -4 | -1
COc1ccccc1CN(C(=O)CCl)C(C(=O)NC1CCCCC1)c1ccncc1 (stereo not given) | -3 | 61* | -2 | -6 | -1
Brc1cccc(OCCSc2ncccn2)c1 | 5 | -1 | -21 | -8 | -3
N#CC(C(=O)OC1CCCCC1)c1nc2ccccc2nc1N1CCCCC1 (stereo not given) | 9 | 54* | 5 | -17 | 0
Cc1nn(CCC(N)=S)c2nc(-c3cccs3)cc(C(F)(F)F)c12 | 0 | 1 | -11 | . | 0
CCN(CC)S(=O)(=O)c1ccc(C)c(NC(=S)N2CCN(Cc3ccc4c(c3)OCO4)CC2)c1 | -3 | 96* | -2 | -3 | 1
SMILES | S1P3 antagonist | Lmaj promast | S1P4 antagonist | Mdm2 ligase inh | S1P4 ag
Cn1c(SCC(=O)NCCN2C(=O)CSC2=O)nnc1-c1ccccc1 | 0 | 56* | -4 | -8 | 0
COC(=O)C1=C(C)N=C2SC(C#N)=C(N)N2C1c1cc(OC)c(OC)c(OC)c1 (stereo not given) | . | 0 | 8 | -11 | 0
C/C(N)=C(/C#N)C(=O)CSc1nc2ccccc2c(=O)n1CCCOC(C)C | 4 | 90* | 4 | -16 | -1
COc1ccc(S(=O)(=O)N2CCOCC2)cc1NC(=O)COC(=O)c1ccc(C)s1 | 11 | -1 | -11 | 3 | 2
COc1cc(CNCCc2ccccc2)ccc1OCc1ccc(Cl)nc1 | . | 100* | -8 | -6 | 2
Cc1ccc(OP(=O)(Nc2c(C)n(C)n(-c3ccccc3)c2=O)Oc2ccc(C)cc2)cc1 | 7 | 69* | 0 | -5 | 0
CCNC(=O)/C=C1\NC(C)(C)Cc2c1ccc1ccccc21 | . | 100* | -13 | . | -1
O=C(Nc1ccccc1)c1ccc(NCCc2ccccc2)c([N+](=O)[O-])c1 | 1 | -8 | 1 | -11 | 3
Cc1cc(NC(=O)c2c(Br)c(C)nn2C)no1 | -14 | 0 | 3 | -5 | 0
O=C(Nc1cccc(-c2cnc3ccccc3n2)c1)c1cccc(NC(=O)c2ccco2)c1 | . | 69* | -19 | . | 0
O=C1c2ccccc2C(=O)N1Nc1ccccc1 | . | 33 | 7 | -1 | 2
CCNc1nc(N2CCCC2)nc(N2CCCC2)n1 | -10 | 73* | 4 | 1 | -3
COc1cccc(CN2CCN(CCc3ccccc3)C(CCO)C2)c1OC (stereo not given) | 0 | 20 | -3 | -3 | 0
Cc1cc(=O)n2[nH]c(N)c(N=Nc3ccccc3)c2n1 | 8 | 5 | -10 | -5 | 0
CCN(CC)c1ccc(NC(=O)C2CCCN(S(=O)(=O)c3cccnc3)C2)c(C)c1 (stereo not given) | -24 | 11 | -23 | -7 | -3
COC(=O)c1nn(-c2ccc(OC)cc2)c(=O)cc1O | 1 | -8 | -9 | -10 | 1
Cc1ccc(CC(NC(=O)c2ccccc2)C(=O)NC(C)C(=O)O)cc1 (stereo not given) | . | 84* | 4 | -16 | 0
C/C(=N\Nc1nc2ccccc2[nH]1)c1ccc(C)o1 | 20 | 65* | -17 | -14 | -1
CCOc1cc(NC(=O)c2ccco2)c(OCC)cc1NC(=O)COc1ccccc1C | -34 | -5 | -15 | . | 0
COc1ccc(NC(C)C(=O)Nc2cc(C(F)(F)F)ccc2N2CCOCC2)c(OC)c1 (stereo not given) | 0 | 72* | -10 | -11 | 2
Nc1ncnc(Sc2ncccn2)c1[N+](=O)[O-] | 6 | 59* | 10 | -15 | -3
COc1ccc(Nc2nc(Cl)c(C=O)s2)cc1 | 0 | 0 | -33 | -10 | 2
CCN(CC)c1ccc(/C=N/NC(=S)NC)c(O)c1 | -7 | 83* | 15 | . | -2
CCOc1cc(/C=C2/NC(=O)NC2=O)cc(Br)c1OCc1ccc(C(=O)O)cc1 | -7 | 4 | -9 | -6 | 0
CN(C)CCCN1c2ccccc2Sc2ccc(C(F)(F)F)cc21 | -2 | 47 | -14 | . | -2
Cc1cccc(NC(=O)CSc2nc(N)cc(N)n2)c1 | . | 1 | -25 | . | -2
CC(=O)Nc1ccc(N2CCOCC2)c([N+](=O)[O-])c1 | -16 | -4 | -3 | -25 | 0
